Experimental data as given in PubChem BioAssay.
Calls of active or inactive are those of the source.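 Rule for the calls, unless noted: active = fluorescence slope after compound addition differing from the mean of all tested samples at 99.7% confidence, mostly higher but some lower; inactive = the rest.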

How the values were obtained:
[1] = inhibitors of TNFa-induced NFkB p65 translocation, primary screen, imaging, HUVEC, MLSMR starter and 10KST1 sets (AID 438;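 active = inhibition above 20% together with a positive visual image hit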;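 note: compound added about 3h40 before a 20 min TNFalpha stimulation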;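 for inhibition: signal is the nuclear over cytoplasmic p65 intensity ratio per well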); conditions: HUVEC TNFa-induced p65 nuclear translocation; cell count: measured here: nuclei count (cytotoxicity indicator), at 2.08 µM; inhibition: at 2 µM, stronger effect = higher value, 0% TNFa-plus-vehicle, 100% no-TNFa wells
[2] = inhibitors of mutant huntingtin aggregation, primary screen, imaging, exon1htt(103Q)mCFP cells, high-content imaging (AID 483;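 active = visual image review flags a hit and inhibition of aggregation exceeds 20%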;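 note: compound exposure lasted 3 days before fixation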;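 for nuclei count: percent of the per-plate median nuclei count of sample wells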); conditions: exon1htt(103Q)mCFP cell line, aggregate imaging, at 2 µM; inhibition of aggregation: stronger effect = higher value; nuclei count: measured here: cell count, toxicity
[3] = inhibitors of E-selectin induction by TNFa, primary screen, imaging, HUVEC, immunofluorescence, MLSMR starter and 10KST1 sets (AID 487;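 active = visually confirmed hit in the image check and inhibition above 20%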;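 for inhibition: signal is fraction of cell area covered by stained E-selectin grains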;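 for nuclei count: 100% = median nuclei count of all wells on the same plate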); conditions: HUVEC TNFalpha-induced E-selectin immunofluorescence imaging, at 2 µM; inhibition: stronger effect = higher value; nuclei count: measured here: cell number, toxicity
[4] = molecular target: Voltage-gated potassium channel subunit beta-2 (Rattus norvegicus) (UniProt P62483); assay: KvBeta enzyme negative modulators, primary screen, biochemical, NADPH fluorescence (AID 622;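 active = fluorescence slope higher than the sample average by over 3 SD, cut at about -0.22 in these data, passing the limit was not always enough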;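 note: slope of raw intensity against log time taken from 70 to 1610 s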); conditions: recombinant KvBeta, 4-cyanobenzaldehyde reduction, at 10 µM, stronger effect = higher value
[5] = molecular target: Voltage-gated potassium channel subunit beta-2 (Rattus norvegicus) (UniProt P62483); assay: KvBeta positive modulators, primary screen, biochemical, NADPH fluorescence (AID 623;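 active = NADPH fluorescence slope more negative than the mean of all samples by about 3 SD, 99.7% confidence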;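 note: fluorescence intensity change per second fitted from 20 to 320 s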); conditions: Recombinant KvBeta, NADPH fluorescence decrease slope, 10 min; at 10 µM; stronger effect = lower value
[6] = molecular target: Muscarinic acetylcholine receptor M4 (Homo sapiens) (UniProt P08173); assay: compounds altering M4/GIRK thallium flux, either direction, primary screen, M4 allosteric agonist project, cell-based, HEK293 M4/GIRK, BTC-AM (AID 625); conditions: at 10 µM, actives lie on both sides;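 note: thallium influx through GIRK channels coupled to M4 in HEK293 cells with BTC-AM dye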
In short: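 Assay system: HEK293 cells with M4 receptor and GIRK channels / Controls: carbachol and DMSO controls / Schedule: 1 h dye loading, 2 min kinetic read / Technique: kinetic fluorescence with BTC-AM dye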

[7] = inhibitors of Sendai virus-induced IRF3 signaling, primary screen, TLR/RLR signaling modifier project, cell-based, Sendai virus stimulus, luciferase, 10K MLSCN set (AID 602276;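 active = inhibition at or above 50% at 10 µM; inactive = inhibition below 50%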;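 note: firefly luciferase from ISG56 promoter only with Renilla not read in this screen; 0% = Sendai virus plus DMSO and 100% = medium plus DMSO without virus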); conditions: HEK293 RL24 IRF3 luciferase reporter, at 10 µM, stronger effect = higher value
[8] = inhibitors of poly I:C-induced TLR3 signaling, primary screen, cell-based, poly I:C stimulus, luciferase, 10K MLSCN set (AID 602277;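 active = inhibition of the reporter signal at or above 50%; inactive = inhibition below 50%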); conditions: HEK293-TLR3 RL24 IRF3 luciferase reporter, at 10 µM, stronger effect = higher value

Voltage-gated potassium channel subunit beta-2 (Rattus norvegicus), sequence (P62483 whole entry, looked up): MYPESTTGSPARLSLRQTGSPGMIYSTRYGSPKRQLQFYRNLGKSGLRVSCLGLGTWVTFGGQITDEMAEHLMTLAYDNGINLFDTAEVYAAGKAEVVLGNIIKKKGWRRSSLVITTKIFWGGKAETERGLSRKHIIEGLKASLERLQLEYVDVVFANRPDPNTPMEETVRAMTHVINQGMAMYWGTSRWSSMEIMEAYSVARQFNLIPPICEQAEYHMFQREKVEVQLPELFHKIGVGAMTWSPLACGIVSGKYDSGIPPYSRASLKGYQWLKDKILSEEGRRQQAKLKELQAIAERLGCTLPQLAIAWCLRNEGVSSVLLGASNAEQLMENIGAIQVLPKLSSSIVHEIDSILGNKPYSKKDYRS
Muscarinic acetylcholine receptor M4 (Homo sapiens), sequence (P08173 whole entry, looked up): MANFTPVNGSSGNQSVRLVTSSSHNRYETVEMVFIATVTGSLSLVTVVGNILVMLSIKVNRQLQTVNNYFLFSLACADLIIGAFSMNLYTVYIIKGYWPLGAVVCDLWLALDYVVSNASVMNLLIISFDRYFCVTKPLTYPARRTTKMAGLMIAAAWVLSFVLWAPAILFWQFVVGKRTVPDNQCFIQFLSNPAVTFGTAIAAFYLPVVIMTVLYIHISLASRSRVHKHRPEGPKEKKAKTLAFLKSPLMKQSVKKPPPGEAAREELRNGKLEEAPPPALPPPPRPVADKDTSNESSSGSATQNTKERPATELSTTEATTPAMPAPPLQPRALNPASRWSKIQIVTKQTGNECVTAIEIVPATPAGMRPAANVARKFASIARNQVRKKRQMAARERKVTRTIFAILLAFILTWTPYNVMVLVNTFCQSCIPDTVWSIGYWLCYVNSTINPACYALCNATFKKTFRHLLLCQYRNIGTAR

Row | Compound | cell count [1] | inhibition [1] | inhibition of aggregation [2] | nuclei count [2] [%] | inhibition [3] | nuclei count [3] [%] | fluorescence slope [4] | NADPH fluorescence slope [5] | fluorescence slope [6] | inhibition [7] | inhibition [8]
1 | Cc1nc2cccc(C(=O)NC3CCCCC3)c2o1 | 369 | 6.8% (inactive) | -19.6% (inactive) | 53.7 | -67.3% (inactive) | 102 | -0.416 (inactive) | -1.2e-05 (inactive) | 0.00546 (inactive) | 10.4% (inactive) | 13.1% (inactive)
2 | COc1cccc(CNC(=O)CCn2c(=O)oc3ccccc32)c1 | 277 | -11.3% (inactive) | 21.1% (inactive) | 8.9 | -28.3% (inactive) | 104 | -0.551 (inactive) | 5e-05 (inactive) | 0.0058 (inactive) | 14.4% (inactive) | 20.5% (inactive)
3 | Cc1ccc(CCNC(=O)Cn2cccc2)cc1 | 349 | -4.8% (inactive) | -1.7% (inactive) | 105 | -38.9% (inactive) | 103 | -0.355 (inactive) | -5.5e-05 (inactive) | 0.00566 (inactive) | 12.9% (inactive) | -5.93% (inactive)
4 | COc1ccc(CC(=O)NCc2ccccc2)cc1S(=O)(=O)N1CCOCC1 | 404 | -3.1% (inactive) | -17.5% (inactive) | 104 | -26.1% (inactive) | 110 | -0.583 (inactive) | -1.6e-05 (inactive) | 0.00498 (inactive) | 18.6% (inactive) | 21.9% (inactive)
5 | Cc1ccc(S(=O)(=O)N(C)CC(=O)NC2CC(C)(C)NC(C)(C)C2)cc1 | 331 | -6.6% (inactive) | 6.2% (inactive) | 98.6 | 1.9% (inactive) | 89.8 | -0.555 (inactive) | -1.8e-05 (inactive) | 0.00697 (inactive) | 11.7% (inactive) | 22.6% (inactive)
6 | CCNc1nc(OC)nc(Oc2ccc(=O)n(-c3ccccc3)n2)n1 | 769 | 6.8% (inactive) | 8.6% (inactive) | 106 | -86.7% (inactive) | 124 | -0.261 (inactive) | -3e-05 (inactive) | 0.00602 (inactive) | 16.1% (inactive) | 22% (inactive)
7 | COCCCNC(=O)c1ccc2c(c1)OCO2 | 391 | 1.4% (inactive) | 0.6% (inactive) | 107 | -36.4% (inactive) | 108 | -0.567 (inactive) | -9.1e-05 (inactive) | 0.00354 (inactive) | -10.8% (inactive) | -37.6% (inactive)
8 | COc1cccc2cc(C(=O)N3CCc4ccccc43)c(=O)oc12 | 274 | 4.3% (inactive) | -4.2% (inactive) | 106 | 18.4% (inactive) | 99 | -0.466 (inactive) | -5.5e-06 (inactive) | 0.00512 (inactive) | 8.43% (inactive) | 21% (inactive)
9 | O=C1CC(c2cccc(Cl)c2)CC(O)=C1C=NCCCO (stereo not drawn) | 498 | -18.1% (inactive) | 0.4% (inactive) | 87.3 | 28.3% (inactive) | 98.3 | -0.393 (inactive) | 4.1e-05 (inactive) | 0.00604 (inactive) | 16.7% (inactive) | 20.9% (inactive)
10 | Cc1ccc(C(=O)CSc2nnc(CNc3ccc(C)cc3C)o2)cc1 | 553 | -7.3% (inactive) | 19.7% (inactive) | 97.5 | -124% (inactive) | 193 | -0.477 (inactive) | -8.9e-06 (inactive) | 0.00488 (inactive) | 6.54% (inactive) | -0.256% (inactive)
11 | COc1ccc(Cn2c(=O)[nH]c3cc(C(=O)NCCCN4CCCC4)ccc3c2=O)cc1 | 474 | -5.2% (inactive) | 30.8% (inactive) | 88.2 | 30.4% (inactive) | 139 | -0.26 (inactive) | -1.4e-05 (inactive) | 0.00648 (inactive) | 11% (inactive) | -6.33% (inactive)
12 | CCN(CC)C(=O)CSc1nc2ccc(NC(=O)CSc3nccn3C)cc2s1 | 729 | -2.4% (inactive) | -36.9% (inactive) | 116 | 19.3% (inactive) | 94.3 | -0.577 (inactive) | -1.3e-05 (inactive) | 0.00661 (inactive) | -9.79% (inactive) | -19.1% (inactive)
13 | O=C(COc1ccccc1Cl)OCC(=O)N1CCN(S(=O)(=O)c2ccccc2)CC1 | 270 | 2.6% (inactive) | -0.5% (inactive) | 107 | -107% (inactive) | 119 | -0.438 (inactive) | 7.9e-05 (inactive) | 0.00565 (inactive) | 16.4% (inactive) | 21% (inactive)
14 | COc1ccccc1N1CCN(C(=O)c2ccc(CS(=O)(=O)c3ccccc3OC)o2)CC1 | 550 | -12.7% (inactive) | -6.3% (inactive) | 110 | -68.7% (inactive) | 113 | -0.478 (inactive) | 3.4e-05 (inactive) | 0.00677 (inactive) | 6.55% (inactive) | 15.7% (inactive)
15 | CC(=O)NCC(=O)OC(C)C(=O)Nc1ccc(C(C)=O)cc1 (stereo not drawn) | 413 | -12.7% (inactive) | 6.4% (inactive) | 116 | -12.6% (inactive) | 115 | -0.591 (inactive) | -4.9e-05 (inactive) | 0.0073 (inactive) | -0.376% (inactive) | 0.897% (inactive)
16 | CCOC(=O)c1c(NC(=O)c2ccoc2C)sc2c1CCC2 | 310 | 0% (inactive) | -0.4% (inactive) | 96.2 | -3.2% (inactive) | 96.3 | -0.407 (inactive) | -1.2e-05 (inactive) | 0.00584 (inactive) | 15.7% (inactive) | -10.1% (inactive)
17 | ON1C2CCCCC2N(O)C1c1c(F)c(F)c(F)c(F)c1F (stereo not drawn) | 431 | 4.1% (inactive) | -6.9% (inactive) | 105 | -53.7% (inactive) | 102 | -0.546 (inactive) | -2.9e-05 (inactive) | 0.00415 (inactive) | 15.7% (inactive) | 22% (inactive)
18 | CN(c1cccc(NS(=O)(=O)c2cccs2)c1)S(C)(=O)=O | 427 | 2.4% (inactive) | -15.2% (inactive) | 110 | -5% (inactive) | 109 | -0.446 (inactive) | -2.2e-06 (inactive) | 0.00491 (inactive) | 21.9% (inactive) | 15.4% (inactive)
19 | CN(C)C(=O)C12CCC(C)(c3nc4ccccc4nc31)C2(C)C (stereo not drawn) | 504 | -6.5% (inactive) | -24% (inactive) | 97 | -59.3% (inactive) | 112 | -0.492 (inactive) | -2e-05 (inactive) | 0.00404 (inactive) | -7.12% (inactive) | -15.4% (inactive)
20 | COc1cccc(Nc2c(F)c(F)c(F)c(F)c2C(=O)O)c1 | 246 | -4% (inactive) | 9.3% (inactive) | 77.5 | -11.9% (inactive) | 96.6 | -0.587 (inactive) | -3.3e-05 (inactive) | 0.00658 (inactive) | 10.2% (inactive) | 11.4% (inactive)
21 | CCN(CC)CCCN(Cc1cc2cc(OC)ccc2[nH]c1=O)C(=O)Nc1ccccc1 | 327 | 7.1% (inactive) | -3.3% (inactive) | 86.4 | -31.9% (inactive) | 105 | -0.382 (inactive) | -5.9e-06 (inactive) | 0.00643 (inactive) | 17.1% (inactive) | 29.7% (inactive)
22 | Nc1nnc(SCC(=O)N2CCc3ccccc32)n1-c1ccccc1 | 449 | -3.6% (inactive) | -2% (inactive) | 94.9 | -79.9% (inactive) | 111 | -0.542 (inactive) | -4.3e-05 (inactive) | 0.00439 (inactive) | 17.7% (inactive) | 27.2% (inactive)
23 | CC(C)Cn1c(=O)c(C(=O)NCc2ccccn2)c(O)c2ccccc21 | 771 | -20.7% (inactive) | -28.1% (inactive) | 104 | -24% (inactive) | 108 | -0.37 (inactive) | -4.4e-05 (inactive) | 0.00508 (inactive) | 10.4% (inactive) | -3.14% (inactive)
24 | CCN1CCN(C(=O)c2ccc3c(=O)n(CCC4=CCCCC4)c(=O)[nH]c3c2)CC1 | 465 | 3.4% (inactive) | -14% (inactive) | 95.8 | -29.3% (inactive) | 114 | -0.576 (inactive) | -7.8e-05 (inactive) | 0.00535 (inactive) | -36.8% (inactive) | -73.5% (inactive)
25 | COc1ccc(CC(NC(C)=O)C(=O)NC2CCN(C(=O)Nc3ccc(C#N)cc3)CC2)cc1OC (stereo not drawn) | 312 | -1.9% (inactive) | -14.4% (inactive) | 102 | -29.9% (inactive) | 112 | -0.415 (inactive) | 8.5e-05 (inactive) | 0.00714 (inactive) | 14.2% (inactive) | 14.3% (inactive)
26 | COc1ccc(C2=NOC(C(=O)NCCCN3CCOCC3)C2)cc1 (stereo not drawn) | 315 | 3.5% (inactive) | 11.3% (inactive) | 86 | 11.5% (inactive) | 84.7 | -0.554 (inactive) | -0.000122 (inactive) | 0.00417 (inactive) | 11.7% (inactive) | 23.1% (inactive)
27 | CCOC(=O)C1=C(CC)Nc2ccccc2N=C1NC(=O)Nc1ccccc1OC | 485 | -12.3% (inactive) | 7.2% (inactive) | 116 | -15% (inactive) | 119 | -0.593 (inactive) | 2.9e-06 (inactive) | 0.00703 (inactive) | 26.2% (inactive) | 38.4% (inactive)
28 | CS(=O)(=O)N1CCc2cc(C(=O)N3CCCCC3)ccc21 | 493 | 6.1% (inactive) | 0.6% (inactive) | 100 | -8.3% (inactive) | 83.3 | -0.494 (inactive) | 5.6e-05 (inactive) | 0.00629 (inactive) | 17.7% (inactive) | 18.6% (inactive)
